The source made the active and inactive calls.
Experiments:
[1] = test system: Escherichia coli; assay: Additive antibacterial activity against Escherichia coli NCTC 12241 assessed as fractional inhibitory concentration index measured after 24 hrs in presence of curcumin by checkerboard assay; format: functional
[2] = test system: Escherichia coli; assay: Antibacterial activity against Escherichia coli EC204 harboring NDM-1 assessed as reduction in bacterial growth incubated for 24 hrs in presence of curcumin; format: functional
[3] = test system: Escherichia coli; assay: Synergistic antibacterial activity against Escherichia coli EC204 harboring NDM-1 assessed as fractional inhibitory concentration index measured after 24 hrs in presence of curcumin by checkerboard assay; format: functional
Summary of the method: (§1)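 FICI was derived from checkerboard MICs. Synergy was defined as FICI ≤ 0.5 and additive as FICI > 0.5−4.0. Where an MIC was not reached, the dilution above the maximum dose was used in the FICI calculation. Experiments were run in triplicate and reported as means.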

[4] = test system: Acinetobacter baumannii; assay: Antibacterial activity against Acinetobacter baumannii NCTC 19606 assessed as log reduction in colony forming units at MIC measured after 6 hrs by time kill assay; format: functional
Summary of the method: (§2)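 Time-kill in Mueller-Hinton 2 broth. Inoculum was a 1/1000 dilution of a 16 h overnight culture, about 10^6 CFU/mL, 10 mL per tube. Arms were each agent alone at ×1 MIC, or the combination at ×1 MIC plus ×0.5 MIC partner. Incubated at 37 °C with continuous agitation for 24 h. Samples taken at 0, 2, 4, 6 and 24 h, serially diluted and plated on IsoSensitest agar for CFU counts.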

[5] = test system: Streptococcus pyogenes; assay: Antibacterial activity against Streptococcus pyogenes SPY3 assessed as reduction in bacterial growth incubated for 24 hrs in presence of curcumin; format: functional
[6] = test system: Enterococcus faecium; assay: Synergistic antibacterial activity against vancomycin-resistant Enterococcus faecium OEF42 assessed as fractional inhibitory concentration index measured after 24 hrs in presence of curcumin by checkerboard assay; format: functional; summary of the method: as §1
[7] = test system: Staphylococcus aureus; assay: Antibacterial activity against methicillin-resistant Staphylococcus aureus NCTC 12493 assessed as reduction in colony formation at MIC measured up to 24 hrs by time kill assay; format: functional, organism-based; conditions: time hrs <=24
Summary of the method: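 Time-kill in 10 mL Mueller-Hinton 2 broth, 37 °C with continuous agitation, 24 h. Inoculum was a 1/1000 dilution of a 16 h overnight culture, about 10^6 CFU/mL. Single agents at 1× MIC; combination at 1× MIC polymyxin B plus 0.5× MIC curcumin. Samples at 0, 2, 4, 6 and 24 h were serially diluted and plated on IsoSensitest agar for CFU/mL.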

[8] = test system: Acinetobacter baumannii; assay: Synergistic antibacterial activity against Acinetobacter baumannii NCTC 19606 assessed as fractional inhibitory concentration index measured after 24 hrs in presence of curcumin by checkerboard assay; format: functional; summary of the method: as §1
[9] = test system: Pseudomonas aeruginosa; assay: Antibacterial activity against Pseudomonas aeruginosa ATCC 27853 assessed as log reduction in colony forming units at MIC measured after 6 hrs by time kill assay; format: functional; summary of the method: as §2
[10] = test system: Streptococcus pyogenes; assay: Antibacterial activity against Streptococcus pyogenes SPY1 assessed as reduction in bacterial growth incubated for 24 hrs in presence of curcumin; format: functional
[11] = test system: Stenotrophomonas maltophilia; assay: Antibacterial activity against Stenotrophomonas maltophilia SMS01 assessed as reduction in bacterial growth incubated for 24 hrs in presence of curcumin; format: functional
[12] = test system: Pseudomonas aeruginosa; assay: Synergistic antibacterial activity against Pseudomonas aeruginosa PAO1 assessed as fractional inhibitory concentration index measured after 24 hrs in presence of curcumin by checkerboard assay; format: functional
Summary of the method: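 FICI calculated from combination MICs; ≤0.5 taken as synergy and >0.5–4.0 as additive. Where an MIC was not reached, the dilution above the highest concentration tested was used in the calculation. Run in triplicate and reported as means.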

[13] = test system: Pseudomonas aeruginosa; assay: Antibacterial activity against Pseudomonas aeruginosa PA30 harboring VIM-2 assessed as reduction in bacterial growth incubated for 24 hrs in presence of curcumin; format: functional
[14] = test system: Stenotrophomonas maltophilia; assay: Potentiation of polymyxin B-induced antibacterial activity against Stenotrophomonas maltophilia SMB07 assessed as fold reduction in polymyxin B MIC measured after 24 hrs in presence of polymyxin B by checkerboard assay; format: functional
[15] = test system: Streptococcus pyogenes; assay: Antibacterial activity against Streptococcus pyogenes SPY2 assessed as reduction in bacterial growth incubated for 24 hrs in presence of polymyxin B; format: functional
[16] = test system: Acinetobacter baumannii; assay: Potentiation of polymyxin B-induced antibacterial activity against Acinetobacter baumannii NCTC 19606 assessed as fold reduction in polymyxin B MIC measured after 24 hrs in presence of polymyxin B by checkerboard assay; format: functional
[17] = test system: Streptococcus pyogenes; assay: Potentiation of polymyxin B-induced antibacterial activity against Streptococcus pyogenes SPY1 assessed as fold reduction in polymyxin B MIC measured after 24 hrs in presence of polymyxin B by checkerboard assay; format: functional
[18] = test system: Escherichia coli; assay: Antibacterial activity against Escherichia coli NCTC 12241 assessed as reduction in bacterial growth incubated for 24 hrs in presence of polymyxin B; format: functional
[19] = test system: Stenotrophomonas maltophilia; assay: Antibacterial activity against Stenotrophomonas maltophilia SMB07 assessed as reduction in bacterial growth incubated for 24 hrs in presence of polymyxin B; format: functional
[20] = test system: Stenotrophomonas maltophilia; assay: Antibacterial activity against Stenotrophomonas maltophilia NCTC 10258 assessed as reduction in bacterial colony formation at 0.5 fold MIC measured after 24 hrs by time kill assay; format: functional, organism-based; summary of the method: as §2
[21] = test system: Acinetobacter baumannii; assay: Antibacterial activity against Acinetobacter baumannii NCTC 19606 assessed as reduction in bacterial growth incubated for 24 hrs in presence of polymyxin B; format: functional
[22] = test system: Pseudomonas aeruginosa; assay: Antibacterial activity against Pseudomonas aeruginosa PA30 harboring VIM-2 assessed as reduction in bacterial growth incubated for 24 hrs in presence of polymyxin B; format: functional
[23] = test system: Enterococcus faecium; assay: Antibacterial activity against vancomycin-resistant Enterococcus faecium OEF65 assessed as reduction in bacterial growth incubated for 24 hrs in presence of polymyxin B; format: functional
[24] = test system: Pseudomonas aeruginosa; assay: Potentiation of polymyxin B-induced antibacterial activity against Pseudomonas aeruginosa PA14 assessed as fold reduction in polymyxin B MIC measured after 24 hrs in presence of polymyxin B by checkerboard assay; format: functional
[25] = test system: Pseudomonas aeruginosa; assay: Potentiation of polymyxin B-induced antibacterial activity against Pseudomonas aeruginosa ATCC 27853 assessed as fold reduction in polymyxin B MIC measured after 24 hrs in presence of polymyxin B by checkerboard assay; format: functional
[26] = test system: Pseudomonas aeruginosa; assay: Antibacterial activity against Pseudomonas aeruginosa PA14 assessed as reduction in bacterial growth incubated for 24 hrs in presence of polymyxin B; format: functional
[27] = test system: Streptococcus pyogenes; assay: Potentiation of polymyxin B-induced antibacterial activity against Streptococcus pyogenes SPY2 assessed as fold reduction in polymyxin B MIC measured after 24 hrs […] checkerboard assay; format: functional
Summary of the method: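 Polymyxin B MIC measured alone and in combination with curcumin; fold reduction derived from the two MICs. Experiments run in triplicate and reported as mean values.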

[28] = test system: Staphylococcus aureus; assay: Antibacterial activity against Staphylococcus aureus ATCC 25923 assessed as reduction in bacterial growth incubated for 24 hrs in presence of polymyxin B; format: functional
[29] = test system: Stenotrophomonas maltophilia; assay: Bactericidal activity against Stenotrophomonas maltophilia NCTC […] assessed as log reduction in colony forming units at 0.5 fold MIC measured after 24 hrs in presence of polymyxin B at MIC by time kill assay; format: functional; summary of the method: as §2
[30] = test system: Enterococcus faecium; assay: Potentiation of polymyxin B-induced antibacterial activity against vancomycin-resistant Enterococcus faecium OEF42 assessed as fold reduction in polymyxin B MIC measured after 24 hrs in presence of polymyxin B by checkerboard assay; format: functional
[31] = test system: Enterococcus faecium; assay: Potentiation of polymyxin B-induced antibacterial activity against vancomycin-resistant Enterococcus faecium OEF65 assessed as fold reduction in polymyxin B MIC measured after 24 hrs in presence of polymyxin B by checkerboard assay; format: functional

CC[C@H](C)CCCCC(=O)N[C@@H](CCN)C(=O)N[C@H](C(=O)N[C@@H](CCN)C(=O)N[C@H]1CCNC(=O)[C@H]([C@@H](C)O)NC(=O)[C@H](CCN)NC(=O)[C@H](CCN)NC(=O)[C@H](CC(C)C)NC(=O)[C@@H](Cc2ccccc2)NC(=O)[C@H](CCN)NC1=O)[C@@H](C)O.O=S(=O)(O)O
fractional inhibitory concentration index (FICI) [1]: 0.52
MIC [2]: 0.024 µM
fractional inhibitory concentration index (FICI) [3]: 0.313
Activity [4]: 2 log10CFU/ml
MIC [5]: 0.79 µM
fractional inhibitory concentration index (FICI) [6]: 0.094
Activity [7]: inactive
fractional inhibitory concentration index (FICI) [8]: 0.068
Activity [9]: 2 log10CFU/ml
MIC [10]: 0.19 µM
MIC [11]: 0.024 µM
fractional inhibitory concentration index (FICI) [12]: 0.031
MIC [13]: 0.19 µM

COc1cc(/C=C/C(=O)CC(=O)/C=C/c2ccc(O)c(OC)c2)ccc1O [CURCUMIN]
fold change (FC) [14]: 3
MIC [15]: 22 µM
fold change (FC) [16]: 3
fold change (FC) [17]: 3
MIC [18]: 43 µM
MIC [19]: 22 µM
Activity [20]: inactive
MIC [21]: 22 µM
MIC [22]: 174 µM
MIC [23]: 43 µM
fold change (FC) [24]: 3
fold change (FC) [25]: 3
MIC [26]: 22 µM
fold change (FC) [27]: 3
MIC [28]: 87 µM
Activity [29]: >3 log10CFU/ml
fold change (FC) [30]: 3
fold change (FC) [31]: 3

— ChEMBL document CHEMBL4715738, “In Vitro Antibacterial Activity of Curcumin-Polymyxin B Combinations against Multidrug-Resistant Bacteria Associated with Traumatic Wound Infections” (J Nat Prod, 2016)
